Converted amounts (≈) assume the structure as drawn.
Legend:
[1] = Association constant to Ac2-L-Lys-D-Ala-D-Ala determined at pH 9; Value ranges from 5E4-7.5E4
Bacteroides fragilis [2] = assay: Minimum inhibitory concentration of compound was determined against Bacteroides fragilis L 1236; format: functional
Outline: (§1)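 Microbroth dilution MIC (µg/mL) in Wilkins-Chalgren broth, final inoculum 10^5 cfu/mL, incubated 48 h in an anaerobic chamber.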

Bacteroides fragilis [3] = assay: Minimum inhibitory concentration of compound was determined against Bacteroides fragilis L 1010; format: functional; outline: as §1
Bacteroides fragilis [4] = assay: Minimum inhibitory concentration of compound was determined against Bacteroides fragilis L 1011; format: functional; outline: as §1
Escherichia coli [5] = assay: Efficacy of compound administered intravenously against Escherichia coli L 47 Septicemia in mouse; format: functional; details: iv
Outline: (§2)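 Mouse septicemia from intraperitoneal injection of about 10^4 cells of E. coli L 47, about 100 times the 50% lethal dose. Groups of five to eight mice each got a single dose immediately after infection, by the route stated in the line. ED50 in mg/kg was calculated from percent survivors at each dose on day 7 (Spearman-Kärber).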

Escherichia coli [6] = assay: Efficacy of compound administered subcutaneously against Escherichia coli L 47 Septicemia in mouse; format: functional; details: sc; outline: as §2
Enterobacter cloacae [7] = assay: Minimum inhibitory concentration of compound was determined against Enterobacter cloacae L 1485; format: functional
Outline: (§3)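 MIC (µg/mL) by microbroth dilution in Iso-Sensitest broth; final inoculum 10^4 cfu/mL; 24 h at 37 °C in air.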

Enterobacter cloacae [8] = assay: Minimum inhibitory concentration of compound was determined against Enterobacter cloacae L 1504; format: functional; outline: as §3
Enterococcus faecalis = assay: Minimum inhibitory concentration against Enterococcus faecalis ATCC 7080; format: functional
Outline: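 Microbroth dilution MIC (µg/mL), final inoculum 10^4 cfu/mL, incubated 24 h at 37 °C in air.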

Escherichia coli [9] = assay: Minimum inhibitory concentration of compound was determined against Escherichia coli L 1153; format: functional; outline: as §3
Escherichia coli [10] = assay: Minimum inhibitory concentration of compound was determined against Escherichia coli L 1347; format: functional; outline: as §3
Escherichia coli [11] = assay: Minimum inhibitory concentration of compound was determined against Escherichia coli L 1484; format: functional; outline: as §3
Escherichia coli [12] = assay: Minimum inhibitory concentration of compound was determined against Escherichia coli L 1513; format: functional; outline: as §3
Escherichia coli [13] = assay: Minimum inhibitory concentration of compound was determined against Escherichia coli L 1536; format: functional; outline: as §3
Escherichia coli [14] = assay: Minimum inhibitory concentration of compound was determined against Escherichia coli L 1572; format: functional; outline: as §3
Escherichia coli [15] = assay: Minimum inhibitory concentration against Escherichia coli L 47; format: functional; outline: as §3
Klebsiella pneumoniae [16] = assay: Minimum inhibitory concentration of compound was determined against Klebsiella pneumoniae L 1481; format: functional; outline: as §3
Klebsiella pneumoniae [17] = assay: Minimum inhibitory concentration of compound was determined against Klebsiella pneumoniae L 1499; format: functional; outline: as §3
Mus musculus = organism: Mus musculus; assay: Number of mouse survivors to that of treated with compound; 6 out of 8 survived; format: functional
Proteus mirabilis [18] = assay: Minimum inhibitory concentration of compound was determined against Proteus mirabilis L 1157; format: functional; outline: as §3
Proteus mirabilis [19] = assay: Minimum inhibitory concentration of compound was determined against Proteus mirabilis L 1356; format: functional; outline: as §3
Proteus vulgaris [20] = assay: Minimum inhibitory concentration against Proteus vulgaris ATCC 881; format: functional; outline: as §3
Proteus vulgaris [21] = assay: Minimum inhibitory concentration of compound was determined against Proteus vulgaris L 1539; format: functional; outline: as §3
Pseudomonas aeruginosa [22] = assay: Minimum inhibitory concentration of compound was determined against Pseudomonas aeruginosa L 1348; format: functional; outline: as §3
Pseudomonas aeruginosa [23] = assay: Minimum inhibitory concentration against Pseudomonas aeruginosa ATCC 10145; format: functional; outline: as §3
Pseudomonas aeruginosa [24] = assay: Minimum inhibitory concentration of compound was determined against Pseudomonas aeruginosa L 1138; format: functional; outline: as §3
Pseudomonas aeruginosa [25] = assay: Minimum inhibitory concentration of compound was determined against Pseudomonas aeruginosa L 1533; format: functional; outline: as §3
Staphylococcus aureus = assay: Minimum inhibitory concentration against Staphylococcus aureus L 165; format: functional; outline: as §3
Serratia marcescens [26] = assay: Minimum inhibitory concentration of compound was determined against Serratia marcescens L 1506; format: functional; outline: as §3
Salmonella typhimurium = assay: Minimum inhibitory concentration of compound was determined against Salmonella Typhimurium L 35; format: functional, Salmonella enterica subsp. enterica serovar Typhimurium; details: Salmonella enterica; outline: as §3
Streptococcus pyogenes [27] = assay: Efficacy of compound administered subcutaneously against Streptococcus pyogenes L 49 Septicemia in mouse; format: functional; details: sc
Outline: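 Mice were infected intraperitoneally with about 10^5 Strep. pyogenes L 49 cells, about 100 times the 50% lethal dose. Groups of 5–8 mice were treated once right after challenge, by the route stated in the line. ED50 (mg/kg) was derived from percentage survival at each dose on day 7 (Spearman-Kärber).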

Shigella sonnei = assay: Minimum inhibitory concentration of compound was determined against Shigella sonnei L 363; format: functional; outline: as §3
Streptococcus pyogenes [28] = assay: Minimum inhibitory concentration of compound was determined against Streptococcus pyogenes L 49 in mouse; format: functional
Shigella dysenteriae = assay: Minimum inhibitory concentration of compound was determined against Shigella dysentariae L155; format: functional
[29] = test system: Staphylococcus epidermidis; assay: Minimum inhibitory concentration against Staphylococcus epidermidis ATCC 12228; format: functional; outline: as §3
Serratia marcescens [30] = assay: Minimum inhibitory concentration of compound was determined against Serratia marcescens L 1488; format: functional; outline: as §3
Streptococcus pneumoniae = assay: Minimum inhibitory concentration against Streptococcus pneumoniae L 44; format: functional
Outline: (§4)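 MIC (µg/mL) by microbroth dilution in Todd-Hewitt broth, final inoculum 10^4 cfu/mL, incubated 24 h at 37 °C in air.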

[31] = test system: Staphylococcus haemolyticus; assay: Minimum inhibitory concentration against Staphylococcus haemolyticus L 602; format: functional; outline: as §3
Streptococcus pyogenes [32] = assay: Minimum inhibitory concentration against Streptococcus pyogenes L 49; format: functional; outline: as §4
Pseudomonas aeruginosa [33] = assay: Minimum inhibitory concentration of compound was determined against Pseudomonas aeruginosa L 1498; format: functional; outline: as §3

NCCCNCCCNCCCNC(=O)[C@H]1NC(=O)[C@H]2NC(=O)[C@H](NC(=O)[C@@H]3NC(=O)[C@H]4NC(=O)[C@@H](Cc5ccc(c(Cl)c5)Oc5cc3cc(c5O)Oc3ccc(cc3Cl)[C@H]2O)NC(=O)[C@H](N)c2ccc(O)c(c2)Oc2cc(O)cc4c2)c2ccc(O)c(c2)-c2c(O)cc(O)cc21
Ka [1]: 75000 M⁻¹ | MIC (Bacteroides fragilis [2]): 128 µg/mL (≈ 93.5 µM) | MIC (Bacteroides fragilis [3]): 16 µg/mL (≈ 11.7 µM) | MIC (Bacteroides fragilis [4]): 32 µg/mL (≈ 23.4 µM) | ED50 (Escherichia coli [5]): < 40 mg/kg | ED50 (Escherichia coli [6]): > 200 mg/kg | MIC (Enterobacter cloacae [7]): 4 µg/mL (≈ 2.92 µM) | MIC (Enterobacter cloacae [8]): 8 µg/mL (≈ 5.84 µM) | MIC (Enterococcus faecalis): 0.25 µg/mL (≈ 0.183 µM) | MIC (Escherichia coli [9]): 1 µg/mL (≈ 0.73 µM) | MIC (Escherichia coli [10]): 4 µg/mL (≈ 2.92 µM) | MIC (Escherichia coli [11]): 2 µg/mL (≈ 1.46 µM) | MIC (Escherichia coli [12]): 2 µg/mL (≈ 1.46 µM) | MIC (Escherichia coli [13]): 2 µg/mL (≈ 1.46 µM) | MIC (Escherichia coli [14]): 2 µg/mL (≈ 1.46 µM) | MIC (Escherichia coli [15]): 0.5 µg/mL (≈ 0.365 µM) | MIC (Klebsiella pneumoniae [16]): 4 µg/mL (≈ 2.92 µM) | MIC (Klebsiella pneumoniae [17]): 8 µg/mL (≈ 5.84 µM) | Survivors (Mus musculus): 6 | MIC (Proteus mirabilis [18]): 128 µg/mL (≈ 93.5 µM) | MIC (Proteus mirabilis [19]): 32 µg/mL (≈ 23.4 µM) | MIC (Proteus vulgaris [20]): 64 µg/mL (≈ 46.7 µM) | MIC (Proteus vulgaris [21]): 32 µg/mL (≈ 23.4 µM) | MIC (Pseudomonas aeruginosa [22]): 4 µg/mL (≈ 2.92 µM) | MIC (Pseudomonas aeruginosa [23]): 2 µg/mL (≈ 1.46 µM) | MIC (Pseudomonas aeruginosa [24]): 32 µg/mL (≈ 23.4 µM) | MIC (Pseudomonas aeruginosa [25]): 64 µg/mL (≈ 46.7 µM) | MIC (Staphylococcus aureus): 0.063 µg/mL (≈ 0.046 µM) | MIC (Serratia marcescens [26]): 8 µg/mL (≈ 5.84 µM) | MIC (Salmonella typhimurium): 4 µg/mL (≈ 2.92 µM) | ED50 (Streptococcus pyogenes [27]): 0.72 mg/kg | MIC (Shigella sonnei): 2 µg/mL (≈ 1.46 µM) | MIC (Streptococcus pyogenes [28]): 0.06 µg/mL (≈ 0.0438 µM) | MIC (Shigella dysenteriae): 1 µg/mL (≈ 0.73 µM) | MIC [29]: 0.016 µg/mL (≈ 0.0117 µM) | MIC (Serratia marcescens [30]): 8 µg/mL (≈ 5.84 µM) | MIC (Streptococcus pneumoniae): 0.125 µg/mL (≈ 0.0913 µM) | MIC [31]: 0.063 µg/mL (≈ 0.046 µM) | MIC (Streptococcus pyogenes [32]): 0.063 µg/mL (≈ 0.046 µM) | MIC (Pseudomonas aeruginosa [33]): 64 µg/mL (≈ 46.7 µM)

NCCN(CCN)CCNC(=O)[C@H]1NC(=O)[C@H]2NC(=O)[C@H](NC(=O)[C@@H]3NC(=O)[C@H]4NC(=O)[C@@H](Cc5ccc(c(Cl)c5)Oc5cc3cc(c5O)Oc3ccc(cc3Cl)[C@H]2O)NC(=O)[C@H](N)c2ccc(O)c(c2)Oc2cc(O)cc4c2)c2ccc(O)c(c2)-c2c(O)cc(O)cc21
Ka [1]: 75000 M⁻¹ | MIC (Enterococcus faecalis): 0.125 µg/mL (≈ 0.0942 µM) | MIC (Escherichia coli [15]): 1 µg/mL (≈ 0.753 µM) | MIC (Proteus vulgaris [20]): 32 µg/mL (≈ 24.1 µM) | MIC (Pseudomonas aeruginosa [23]): 8 µg/mL (≈ 6.03 µM) | MIC (Staphylococcus aureus): 0.063 µg/mL (≈ 0.0475 µM) | ED50 (Streptococcus pyogenes [27]): 1.25 mg/kg | MIC (Streptococcus pyogenes [28]): 0.06 µg/mL (≈ 0.0452 µM) | MIC [29]: 0.016 µg/mL (≈ 0.0121 µM) | MIC (Streptococcus pneumoniae): 0.125 µg/mL (≈ 0.0942 µM) | MIC [31]: 0.063 µg/mL (≈ 0.0475 µM) | MIC (Streptococcus pyogenes [32]): 0.063 µg/mL (≈ 0.0475 µM)
